Bioassay records: PubChem, several laboratories
Shown are actives, neighbours in structure and some others; about 1.3% of the full set was active somewhere.
CendR NRP1 mod: modulators of CendR peptide binding to NRP-1, primary screen, biochemical, fluorescence polarization, uHTS | FAM-RPARPAR peptide binding to NRP-1 | Neuropilin-1 (Homo sapiens), O14786 | 360,000 compounds, 0.85% hits | inhibition, % at 25 µM;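 active = inhibition or corrected inhibition above about 18%, plus a signal ratio from 0.5 to 1.5, limit read from the data, passing the limit was not always enough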
DDE Tn7 FP inh: inhibitors of Tn7 peptide binding to fibrin DD(E), primary screen, biochemical, fluorescence polarization, human fibrin, Tn7 probe. Fibrinogen beta chain (Homo sapiens), P02675. FP displacement of FITC-Tn7 peptide from fibrin DD(E); 0% = median of compound wells per plate. inhibition, % at 8.3 µM. 370,000 compounds, 0.13% hits. AID 720508, 2013;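 active = inhibition above the mean of compounds falling within the control limits plus 3 SD of them, cut at about 14% in these data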
Target sequence (P02675 whole entry, looked up): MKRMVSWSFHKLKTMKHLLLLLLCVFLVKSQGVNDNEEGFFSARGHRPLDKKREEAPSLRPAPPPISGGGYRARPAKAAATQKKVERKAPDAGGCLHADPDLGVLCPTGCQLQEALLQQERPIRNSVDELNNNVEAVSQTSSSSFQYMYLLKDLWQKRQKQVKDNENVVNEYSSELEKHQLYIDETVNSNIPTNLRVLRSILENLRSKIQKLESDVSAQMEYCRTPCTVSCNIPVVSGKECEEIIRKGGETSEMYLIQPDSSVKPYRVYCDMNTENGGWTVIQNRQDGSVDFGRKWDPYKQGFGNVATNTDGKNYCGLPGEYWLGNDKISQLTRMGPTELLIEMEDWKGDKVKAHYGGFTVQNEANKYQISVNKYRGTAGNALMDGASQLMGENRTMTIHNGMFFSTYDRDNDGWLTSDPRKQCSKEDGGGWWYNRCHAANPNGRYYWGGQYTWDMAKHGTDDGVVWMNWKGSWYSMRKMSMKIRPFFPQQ
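Assay system: human fibrin DD(E). Input: DD(E) 2 µM final. Medium: Tris buffer with calcium and detergent, pH 7.8. Compound dosing: single point at 8.3 µM. Timing: 10 min plus 3 h, room temperature. Technique: fluorescence polarization of the labelled Tn7 tracer. Read-out: percent inhibition. Replicates: singlicate testing.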
DDE Tn6 FP inh: inhibitors of Tn6 peptide binding to fibrin DD(E), primary screen, biochemical, fluorescence polarization, human fibrin, Tn6 probe. Fibrinogen beta chain (Homo sapiens), P02675. AID 720509, 2013. Fibrin DD(E) TRITC-Tn6 fluorescence polarization displacement. inhibition, % at 8.3 µM. 370,000 compounds, 0.21% hits;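 active = inhibition above a per-campaign cutoff: mean of compounds within control limits plus 3 SD, cut at about 15% in these data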
aDG glyco up: activators of alpha-DG glycosylation, primary screen, uHTS, Pro5-aDG cells, AlphaScreen; alpha-DG glycosylation AlphaScreen (IIH6); 0% Pro5, 100% B10-LARGE cell signal; activation, % at 10 µM; 360,000 compounds, 0.22% hits;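 active = activation of at least 8% versus controls, or a plate z-score of at least 8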;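 also: Pro5 are CHO cells carrying HIG-tagged alpha-DG that lacks glycosylation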
Tn6 DDE ctr: DD(E)-Tn6 binding inhibition, counter-screen; shares compounds with DDE Tn6 FP inh; Fibrin DD(E), TRITC-Tn6 fluorescence polarization displacement; 0% = median of compound wells, not DMSO; inhibition, % at 8.3 µM; 680 compounds, 2% hits;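 active = inhibition above the mean of test compounds lying between the control limits plus 3 SD of those, cut at about 14% in these data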
Tn6 DDE conf: inhibitors of Tn6 peptide binding to fibrin DD(E), confirmation, biochemical, fluorescence polarization, human fibrin, Tn6 probe; shares compounds with DDE Tn6 FP inh; FP displacement of TRITC-Tn6 peptide from DD(E); 0% = per-plate median of test wells; inhibition, % at 8.3 µM; 680 compounds, 10% hits;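 active = inhibition above the mean of compounds lying within the control limits plus 3 SD, cut at about 16% in these data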
Of the large screens only hits and unclear results are named; the others gave an inactive call (follow-up assays come after a bar, where shown).

C[C@H](CO)N1C[C@H](C)[C@@H](CN(C)S(=O)(=O)c2ccc(F)cc2)Oc2ccc(NC(=O)Nc3ccc(C(F)(F)F)cc3)cc2C1=O	DDE Tn6 FP inh 42 | Tn6 DDE ctr inactive | Tn6 DDE conf inactive
O=C(Nc1ccc(S(=O)(=O)Nc2ncccn2)cc1)C1CC(=O)N(c2ccc(Cl)cc2)C1 (configuration not stated)	DDE Tn6 FP inh 17 | Tn6 DDE ctr inactive | Tn6 DDE conf inactive
O=C(NCc1ccc(Cl)cc1)C1CCC(CNc2c(N3CCCCC3)c(=O)c2=O)CC1 (configuration not stated)	DDE Tn6 FP inh 16 | Tn6 DDE ctr inactive | Tn6 DDE conf inactive
Cc1cc2cc(CNC(=O)NC3CCCCC3)ccc2n1C	none
COC(=O)c1cc(NC(=O)Cc2coc3cc(OC)ccc23)cc(C(=O)OC)c1	none
COc1ccc(C(=O)NCc2ccc3c(c2)cc(C)n3C)cc1	DDE Tn6 FP inh 19 | Tn6 DDE ctr inactive | Tn6 DDE conf inactive
Cc1cc(O)ccc1N/C=C1\CCCC1=O	DDE Tn6 FP inh 30 | Tn6 DDE ctr inactive | Tn6 DDE conf inactive
CC(C)(C)c1ccc(NC(=O)CCNC(=O)c2ccco2)cc1	DDE Tn6 FP inh 15 | Tn6 DDE ctr inactive | Tn6 DDE conf inactive
CCCCn1c(O)c(C(CC)=Nc2ccc3c(c2)CCC3)c(=O)[nH]c1=O	DDE Tn6 FP inh 17 | Tn6 DDE ctr inactive | Tn6 DDE conf inactive
O=C1CSC(=S)N1N=Cc1ccc(Cl)s1	none
COCc1[nH]nc2c1C(c1cccc(C(F)(F)F)c1)N(c1ccc(OC)cc1)C2=O (configuration not stated)	none (no result: CendR NRP1 mod, aDG glyco up)
CC(CNC(=O)[C@@H](Cc1ccccc1)NC(=O)[C@H]1O[C@@H](n2cnc3c(=O)[nH]c(N)nc32)[C@H](O)[C@@H]1O)c1ccccc1 (some centres not stated)	none (no result: CendR NRP1 mod, aDG glyco up)
COc1ccc(C)cc1Cn1nnc2ccccc21	none
Cn1nccc1C(=O)N1CCN(c2ccccc2Cl)CC1	none
CCC[C@H]1[C@@H](N(C)CC2CCCCC2)CC[C@@]23CCCN2C(=O)CCC[C@@H]13	none (no result: CendR NRP1 mod, aDG glyco up)
O=C(Nc1ccc(N2CCN(C(=O)c3ccccc3)CC2)cc1)c1ccc2c(c1)OCCO2	none
CC(C)CCNC(=O)C1CCCN(C(=O)c2ccc3c(c2)NC(=O)CS3)C1 (configuration not stated)	none (no result: CendR NRP1 mod, aDG glyco up)
COc1cc(OC)cc(C(=O)N(CN2CCCC2=O)c2ccccc2OC)c1	DDE Tn6 FP inh 16 | Tn6 DDE ctr inactive | Tn6 DDE conf inactive
C[C@H](CO)N1C[C@H](C)[C@@H](CN(C)S(=O)(=O)c2cccs2)Oc2ccc(NC(=O)Nc3ccc(C(F)(F)F)cc3)cc2C1=O	DDE Tn6 FP inh 51 | Tn6 DDE ctr inactive | Tn6 DDE conf inactive
CN(C)c1ccc2nc3ccc(=O)cc-3sc2c1	DDE Tn6 FP inh 146 | Tn6 DDE ctr inactive | Tn6 DDE conf 70
COc1ccc(NC(=O)CC(C)(C)C)c([N+](=O)[O-])c1	DDE Tn6 FP inh 16 | Tn6 DDE ctr inactive | Tn6 DDE conf inactive
O=C(COc1ccccc1Cl)NC(=S)Nc1ccccc1N1CCCC1	DDE Tn6 FP inh 16 | Tn6 DDE ctr inactive | Tn6 DDE conf inactive
COc1ccc2nc(-c3ccco3)c(-c3ccco3)nc2c1	none
CC1CC(C)CN(S(=O)(=O)c2ccc3c(c2)oc(=O)n3CC(=O)N(C)Cc2ccccc2)C1 (configuration not stated)	DDE Tn6 FP inh 15 | Tn6 DDE ctr inactive | Tn6 DDE conf inactive
COc1ccc(OC)c(S(=O)(=O)N2CCCCC2C(=O)N2CCCN(C)CC2)c1 (configuration not stated)	none (no result: CendR NRP1 mod, aDG glyco up)
O=C(CSc1ccc(Br)c2cccc(Cl)c12)Nc1ccc(S(=O)(=O)Nc2nccs2)cc1	DDE Tn6 FP inh 27 | Tn6 DDE ctr inactive | Tn6 DDE conf inactive
COc1cc(/C=C\C(=O)NCc2ccc3c(c2)cc(C)n3C)cc(OC)c1OC	DDE Tn6 FP inh 22 | Tn6 DDE ctr inactive | Tn6 DDE conf inactive
COc1ccc(C(=O)NCc2nnc(SCC(=O)Nc3cc(OC)ccc3OC)o2)cc1	DDE Tn6 FP inh 15 | Tn6 DDE ctr inactive | Tn6 DDE conf inactive
C#CCn1c(S(=O)(=O)Cc2ccccc2Cl)nc(-c2ccccc2)c1-c1ccccc1	DDE Tn6 FP inh 16 | Tn6 DDE ctr inactive | Tn6 DDE conf inactive
CCOC(=O)[C@@]12CCC3=C1N(CCC3)C(=O)[C@H](CC(=O)NCCCCc1ccccc1)C2	none (no result: CendR NRP1 mod, aDG glyco up)
O=C(CCNS(=O)(=O)c1ccc(Br)cc1)N1CCCCCCC1	none
Cc1cc2cc(CNC(=O)c3ccco3)ccc2n1C	CendR NRP1 mod 31, DDE Tn6 FP inh 27 | Tn6 DDE ctr inactive | Tn6 DDE conf inactive
COc1ccc(CCN2CC(C(=O)OCC(=O)c3c(N)n(CC(C)C)c(=O)n(C)c3=O)CC2=O)cc1OC (configuration not stated)	DDE Tn6 FP inh 44 | Tn6 DDE ctr inactive | Tn6 DDE conf inactive
COC(=O)c1cccc(NC(=S)N2CCCCC2)c1	none
Cc1ccc(-c2csc3nc4cc(C(=O)NC5CCC(O)CC5)ccc4c(=O)n23)cc1 (configuration not stated)	DDE Tn6 FP inh 17 | Tn6 DDE ctr inactive | Tn6 DDE conf inactive
CCOc1cccc(C(=O)Nc2ccc(N(CC)CC)cc2)c1	none
CCN(Cc1ccncc1)C(=O)C(CO)c1ccccc1 (configuration not stated)	DDE Tn6 FP inh 20 | Tn6 DDE ctr inactive | Tn6 DDE conf inactive
O=C(O)c1cn(-c2ccc(N3CCCC3)c(F)c2)c2c(F)c(F)c(F)cc2c1=O	DDE Tn6 FP inh 18 | Tn6 DDE ctr inactive | Tn6 DDE conf inactive
CCOC(=O)Cc1cc(-c2ccc(F)cc2)nc2ccc3ccccc3c12	DDE Tn6 FP inh 16 | Tn6 DDE ctr inactive | Tn6 DDE conf inactive
Clc1cccc(Cc2c(-c3cccc(Cl)c3)nc3c4ccccc4ccn23)c1	none
CN1CCCCC(NC(=O)COCc2ccccc2)C1=O (configuration not stated)	none (no result: CendR NRP1 mod, aDG glyco up)
CC(C)c1ccc(NC(=O)O[C@H]2CC[C@@]34CCCN3C(=O)CCC[C@H]4[C@H]2C)cc1	none (no result: CendR NRP1 mod, aDG glyco up)
CCOC(=O)Cc1cc(-c2ccc(O)cc2)nc2ccc3ccccc3c12	none
CS(=O)(=O)Nc1ccc(C(=O)CC(=O)Nc2ccc([N+](=O)[O-])cc2)cc1	none
